# Measurements reported in ChEMBL document CHEMBL1148398, “Design, synthesis, and biological evaluation of thio-containing compounds with serum HDL-cholesterol-elevating properties” (2004).
# Experiments:
# Cricetinae gen. sp. [1] = test: Percent change in high-density lipoprotein cholesterol following oral administration of compound in hypercholesterolemic hamsters at 100 mg/kg/day for 14 days; format: functional
# Method in brief: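 Male Syrian Golden hamsters pre-fed chow plus 0.25% cholesterol for 2 weeks and kept on it. Dosed 100 mg/kg/day by oral gavage in 2% Tween 80/saline for 14 days. Serum total cholesterol and glycerol-blanked triglycerides read enzymatically; lipoproteins separated by FPLC with cholesterol measured in each fraction. % change versus vehicle controls; six per group, p < 0.05.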
# Cricetinae gen. sp. [2] = test: Effect of compound on liver weight in 1st group of cholesterol-fed male hamsters at 3 mg/kg/day after 14 days of treatment; format: functional
# Method in brief: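 Male Syrian Golden hamsters, 90–100 g, fed chow plus 0.25% cholesterol for 2 weeks before and throughout dosing. Compound suspended in 2% Tween 80 in saline, given by oral gavage for 14 days; vehicle controls. Fasted 4 h, last dose 2 h before sacrifice, then weighed and blood and liver collected. Liver enzymes read on a clinical analyzer. Six per group, mean ± SEM.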
# Rattus norvegicus [3] = test: Effect of compound on gain in body weight in 5th group of normal chow-fed male rats after a dose of 20 mg/kg/day; format: functional
# Method in brief: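 Male Sprague–Dawley CD rats (60–80 g) on standard chow under a reversed 12 h light/dark cycle. Compound was suspended in 1.3% Tween 80/0.25% CMC and given as a single daily oral gavage dose for 4 days. Rats were fasted overnight and killed 24 h after the last dose. Serum ALT, AST, ALKP and LDH were read on a clinical analyzer. Weight gain was start versus end weight. Mean ± SEM, n = 6.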
# Rattus norvegicus [4] = test: Effect of compound on relative liver weight in 1st group of normal chow-fed male rats after a dose of 1 mg/kg/day; format: functional
# Method in brief: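 Chow-fed male Sprague–Dawley CD rats, 60–80 g, dosed by oral gavage once daily for 4 days in 1.3% Tween 80/0.25% CMC. Fasted overnight and sacrificed 24 h after the last dose. Liver weight expressed as % of body weight at termination. Six per group, mean ± SEM.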
# Rattus norvegicus [5] = test: Effect of compound on low-density lipoprotein cholesterol levels in 3rd group of normal chow-fed male rats after a dose of 5 mg/kg/day; format: functional, organism-based
# Method in brief: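 Male Sprague–Dawley CD rats, 60–80 g, on standard chow with reverse 12 h light/dark cycle. One oral gavage dose daily for 4 days, suspended in 1.3% Tween 80 and 0.25% CMC. Fasted overnight; sacrificed 24 h after the last dose. Serum TC on clinical analyzer, lipoproteins by FPLC with cholesterol per fraction, T4 on analyzer. Mean ± SEM, six rats per group.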
# Rattus norvegicus [6] = test: Effect of compound on serum apolipoprotein A1 concentration in chow-fed male rats at a dose of 5 mg/kg/day; format: functional, organism-based
# Method in brief: (§1)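 Separate dose-response study in male Sprague–Dawley CD rats, 60–80 g, on chow. Oral gavage once daily for 4 days in 1.3% Tween 80 / 0.25% CMC; fasted overnight, bled 24 h after last dose. Apo-A1 by ELISA with rabbit anti-rat primary, alkaline phosphatase-conjugated anti-rabbit IgG and p-nitrophenyl phosphate substrate. HDL-C by FPLC fractionation. Mean ± SEM, six per group.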
# Rattus norvegicus [7] = test: Effect of compound on serum apolipoprotein A1 concentration in chow-fed male rats at a dose of 50 mg/kg/day; format: functional, organism-based; method in brief: as §1
# Rattus norvegicus [8] = test: Effect of compound on total plasma cholesterol levels in 6th group of normal chow-fed male rats after a dose of 50 mg/kg/day; format: functional, organism-based
# Method in brief: (§2)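 Male Sprague–Dawley CD rats (60–80 g) on Purina 5001 chow with a reverse 12 h light/dark cycle. Dosed once daily by oral gavage for 4 days, suspended in 1.3% Tween 80 / 0.25% CMC. Fasted overnight and bled 24 h after the last dose. Serum TC and glycerol-blanked TG measured enzymatically; VLDL-C by FPLC fractionation with cholesterol assay. n=6, mean ± SEM.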
# Rattus norvegicus [9] = test: Effect of compound on triglyceride levels in 7th group of normal chow-fed male rats after a dose of 100 mg/kg/day; format: functional, organism-based; method in brief: as §2
# Rattus norvegicus [10] = test: Effect of compound on lactic dehydrogenase (LDH) levels in 6th group of normal chow-fed male rats after a dose of 50 mg/kg/day; format: functional, organism-based
# Method in brief: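 Male Sprague–Dawley CD rats, 60–80 g, on chow with a reverse 12 h light/dark cycle. Given one oral gavage dose daily for 4 days, suspended in 1.3% Tween 80/0.25% CMC. Fasted overnight and sacrificed 24 h after the last dose for blood and liver. Serum liver enzymes read on a clinical analyzer. Six per group, mean ± SEM.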
# [11] = Effect on serum lipids in 3rd group of cholesterol-fed male hamsters at 30 mg/kg/day after 14 days of treatment was evaluated as ratio of total cholesterol levels to high-density lipoprotein cholesterol levels; format: functional
# Method in brief: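 Male Syrian Golden hamsters on chow plus 0.25% cholesterol, 2 weeks before and during dosing. Oral gavage for 14 days in 2% Tween 80/saline. Fasted 4 h before sacrifice. Serum total cholesterol measured enzymatically; HDL-C from cholesterol in FPLC lipoprotein fractions; TC/HDL-C ratio calculated. Six per group, mean ± SEM.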
# [12] = Effect on serum lipids in 4th group of normal chow-fed male rats after a dose of 10 mg/kg/day was evaluated as ratio of total plasma cholesterol levels to high-density lipoprotein cholesterol levels; format: functional
# Method in brief: (§3)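 Male Sprague–Dawley CD rats, 60–80 g, chow-fed, dosed by oral gavage daily for 4 days in 1.3% Tween 80/0.25% CMC. Fasted overnight, bled 24 h after the last dose. Serum total cholesterol by enzymatic reagent; HDL-C from cholesterol in FPLC fractions; TPC/HDL-C ratio calculated. Six per group, mean ± SEM.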
# [13] = Effect on serum lipids in 5th group of normal chow-fed male rats after a dose of 20 mg/kg/day was evaluated as ratio of total plasma cholesterol levels to high-density lipoprotein cholesterol levels; format: functional; method in brief: as §3
# [14] = Effect on serum lipids in 6th group of normal chow-fed male rats after a dose of 50 mg/kg/day was evaluated as ratio of total plasma cholesterol levels to high-density lipoprotein cholesterol levels; format: functional; method in brief: as §3
# Mesocricetus auratus [15] = test: Effect of compound on liver weight in 3rd group of cholesterol-fed male hamsters at 30 mg/kg/day after 14 days of treatment
# Cricetinae gen. sp. [16] = test: Effect of compound on total plasma cholesterol levels in 3rd group of cholesterol-fed male hamsters at 30 mg/kg/day after 14 days of treatment; conditions: Mesocricetus auratus
# Cricetinae gen. sp. [17] = test: Effect of compound on lactic dehydrogenase (LDH) levels in 1st group of cholesterol-fed male hamsters at 3 mg/kg/day after 14 days of treatment; conditions: Mesocricetus auratus
# Mesocricetus auratus [18] = test: Effect of compound on alanine aminotransferase (ALT) levels in 3rd group of cholesterol-fed male hamsters at 30 mg/kg/day after 14 days of treatment
# Cricetinae gen. sp. [19] = test: Effect of compound on high-density lipoprotein cholesterol levels in 4th group of cholesterol-fed male hamsters at 100 mg/kg/day after 14 days of treatment; conditions: Mesocricetus auratus
# Cricetinae gen. sp. [20] = test: Effect of compound on very low-density lipoprotein cholesterol levels in 3rd group of cholesterol-fed male hamsters at 30 mg/kg/day after 14 days of treatment; conditions: Mesocricetus auratus
compound,measurement,setting,value
CCN1CC(=O)N(c2cc(Cl)ccc2C)C1=S,Change,Cricetinae gen. sp. [1],43%
same,Liver weight,Cricetinae gen. sp. [2],9.58 g
same,Body weight,Rattus norvegicus [3],30.3 g
same,Relative liver weight,Rattus norvegicus [4],4.3%
same,Serum level,Rattus norvegicus [5],6 mg/dL
same,Serum level,Rattus norvegicus [6],72.9 mg/dL
same,Serum level,Rattus norvegicus [7],88.8 mg/dL
same,Serum level,Rattus norvegicus [8],101 mg/dL
same,Serum level,Rattus norvegicus [9],12 mg/dL
same,Level,Rattus norvegicus [10],815 U l-1
same,Ratio,[11],2.39
same,Ratio,[12],1.39
same,Ratio,[13],1.44
same,Ratio,[14],2.03
same,Liver weight,Mesocricetus auratus [15],8.5 g
same,Serum level,Cricetinae gen. sp. [16],372 mg/dL
same,Level,Cricetinae gen. sp. [17],1230 U l-1
same,Level,Mesocricetus auratus [18],112 U l-1
same,Serum level,Cricetinae gen. sp. [19],191 mg/dL
same,Serum level,Cricetinae gen. sp. [20],91 mg/dL
